For one molecule, ED50 and Activity results are on record in ChEMBL document CHEMBL4014336 (J Med Chem, 2017).

In series [1] the test system is Cynomolgus monkey. Kind of series: In vivo inhibition of 11beta-HSD1 in non-fasting diet-induced obese cynomolgus monkey assessed as decrease in corticosterone excursion in plasma pretreated via oral gavage for 30 mins followed by DHC administration measured up to 60 mins by enzyme immunosorbent assay. The series is classed as functional. The conditions noted are these: Macaca fascicularis. A digest of the protocol: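 Cynomolgus monkeys given test compound at a predetermined time before the experiment, chosen from its pharmacokinetics. Substrate DHC (rodent substrate, used in place of cortisone) given afterwards. Blood sampled at various times. Design otherwise similar to the mouse DHC challenge.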

Series [2] deals with Cynomolgus monkey. Kind of series: Toxicity in cynomolgus monkey assessed as HPA axis activation by measuring increase in DHEA level at 10 mg/kg for 7 days. The series is classed as organism-based, Macaca fascicularis. Conditions: in vivo, 168 h.
For series [3], the system named is Cynomolgus monkey. The experiment in a line: Toxicity in cynomolgus monkey assessed as HPA axis activation by measuring increase in DHEAS level at 10 mg/kg for 7 days. Conditions: in vivo, 168 h. Format: organism-based, Macaca fascicularis.
Series [4] has as its system Cynomolgus monkey. The experiment in a line: Toxicity in cynomolgus monkey assessed as HPA axis activation by measuring increase in cortisol level at 10 mg/kg for 7 days. The series is classed as organism-based, Macaca fascicularis. The conditions noted are these: in vivo, 168 h.

In the case of `O=C(O)CC1(c2ccc(F)cc2)C2CC3CC(C2)CC1C3` (centres undefined), the ED50 in the series on Cynomolgus monkey [1] was determined as 0.3 mg/kg. In addition, the Activity result with Cynomolgus monkey [2], in the series with Cynomolgus monkey [3] and with Cynomolgus monkey [4] was “Toxic” each time.
